Assays:
Type in all cases: functional
[1] = tested on: Pseudomonas aeruginosa; test: Antibacterial activity against Pseudomonas aeruginosa ATCC 27853 at 1 mg/mL after 24 hrs by agar-well diffusion method; conditions: ATCC 27853, 24 h, read-out: IZ
Method in brief: (§1)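 Well diffusion on Mueller-Hinton agar seeded with 24 h old cultures. Test compounds dissolved in DMSO at 1, 0.5 and 0.25 mg/mL. 6 mm wells were punched with a sterile cork borer, test solutions added, and plates incubated 24 h at 37 °C.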

[2] = tested on: Escherichia coli; test: Antibacterial activity against Escherichia coli ATCC 25922 at 0.25 mg/mL after 24 hrs by agar-well diffusion method; conditions: ATCC 25922, 24 h, read-out: IZ; method in brief: as §1
[3] = tested on: Staphylococcus aureus; test: Antibacterial activity against Staphylococcus aureus ATCC 25923 at 0.25 mg/mL after 24 hrs by agar-well diffusion method; conditions: ATCC 25923, 24 h, read-out: IZ; method in brief: as §1
[4] = tested on: Pseudomonas aeruginosa; test: Antibacterial activity against Pseudomonas aeruginosa ATCC 27853 at 0.25 mg/mL after 24 hrs by agar-well diffusion method; conditions: ATCC 27853, 24 h, read-out: IZ; method in brief: as §1
[5] = tested on: Staphylococcus aureus; test: Antibacterial activity against Staphylococcus aureus ATCC 25923 at 1 mg/mL after 24 hrs by agar-well diffusion method; conditions: ATCC 25923, 24 h, read-out: IZ; method in brief: as §1
[6] = tested on: Escherichia coli; test: Antibacterial activity against Escherichia coli ATCC 25922 at 1 mg/mL after 24 hrs by agar-well diffusion method; conditions: ATCC 25922, 24 h, read-out: IZ; method in brief: as §1
[7] = tested on: Staphylococcus aureus; test: Antibacterial activity against Staphylococcus aureus ATCC 25923 at 0.5 mg/mL after 24 hrs by agar-well diffusion method; conditions: ATCC 25923, 24 h, read-out: IZ; method in brief: as §1
[8] = tested on: Escherichia coli; test: Antibacterial activity against Escherichia coli ATCC 25922 at 0.5 mg/mL after 24 hrs by agar-well diffusion method; conditions: ATCC 25922, 24 h, read-out: IZ; method in brief: as §1
[9] = tested on: Pseudomonas aeruginosa; test: Antibacterial activity against Pseudomonas aeruginosa ATCC 27853 at 0.5 mg/mL after 24 hrs by agar-well diffusion method; conditions: ATCC 27853, 24 h, read-out: IZ; method in brief: as §1
[10] = tested on: Aspergillus flavus; test: Antifungal activity against Aspergillus flavus MTCC 3306 at 1 mg/mL after 72 hrs by agar-well diffusion method; conditions: MTCC 3306, 72 h, read-out: DIZ
Method in brief: (§2)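 Fungal spore suspensions made in normal saline were spread onto agar adjusted to pH 5.7, then dried 1 h at 37 °C. Wells were cut and loaded with test compounds in DMSO at different concentrations, with a DMSO control. Plates run in triplicate at 25 °C for 72 h. Read-out was inhibition zone diameter.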

[11] = tested on: Aspergillus flavus; test: Antifungal activity against Aspergillus flavus MTCC 3306 at 0.5 mg/mL after 72 hrs by agar-well diffusion method; conditions: MTCC 3306, 72 h, read-out: DIZ; method in brief: as §2
[12] = tested on: Aspergillus flavus; test: Antifungal activity against Aspergillus flavus MTCC 3306 at 0.25 mg/mL after 72 hrs by agar-well diffusion method; conditions: MTCC 3306, 72 h, read-out: DIZ; method in brief: as §2
[13] = tested on: Candida albicans; test: Antifungal activity against Candida albicans MTCC 3017 at 1 mg/mL after 72 hrs by agar-well diffusion method; conditions: MTCC 3017, 72 h, read-out: DIZ; method in brief: as §2
[14] = tested on: Radical scavenging activity; test: Antioxidant activity assessed as DPPH free radical scavenging activity at 100 uM after 30 mins
Method in brief: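 Sample brought to 1 mL with MeOH and mixed with 3 mL fresh 0.1 mM DPPH. Kept 30 min in the dark, then absorbance read at 517 nm. A DPPH control without sample was included. Scavenging (%) = [(Abs control − Abs sample)/Abs control] × 100.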

[15] = Antifungal activity against Chrysosporium keratinophilum MTCC 2827 at 0.25 mg/mL after 72 hrs by agar-well diffusion method; method in brief: as §2
[16] = Antifungal activity against Chrysosporium keratinophilum MTCC 2827 at 1 mg/mL after 72 hrs by agar-well diffusion method; method in brief: as §2
[17] = Antifungal activity against Chrysosporium keratinophilum MTCC 2827 at 0.5 mg/mL after 72 hrs by agar-well diffusion method; method in brief: as §2
[18] = tested on: Candida albicans; test: Antifungal activity against Candida albicans MTCC 3017 at 0.5 mg/mL after 72 hrs by agar-well diffusion method; conditions: MTCC 3017, 72 h, read-out: DIZ; method in brief: as §2
[19] = tested on: Candida albicans; test: Antifungal activity against Candida albicans MTCC 3017 at 0.25 mg/mL after 72 hrs by agar-well diffusion method; conditions: MTCC 3017, 72 h, read-out: DIZ; method in brief: as §2

| SMILES | zone of inhibition at 1000 µg/mL [1] | zone of inhibition at 250 µg/mL [2] | zone of inhibition at 250 µg/mL [3] | zone of inhibition at 250 µg/mL [4] | zone of inhibition at 1000 µg/mL [5] | zone of inhibition at 1000 µg/mL [6] | zone of inhibition at 500 µg/mL [7] | zone of inhibition at 500 µg/mL [8] | zone of inhibition at 500 µg/mL [9] | zone of inhibition at 1000 µg/mL [10] | zone of inhibition at 500 µg/mL [11] | zone of inhibition at 250 µg/mL [12] | zone of inhibition at 1000 µg/mL [13] | Activity [14] | inhibition zone (IZ) [15] | inhibition zone (IZ) [16] | inhibition zone (IZ) [17] | zone of inhibition at 500 µg/mL [18] | zone of inhibition at 250 µg/mL [19] |
| --- | --- | --- | --- | --- | --- | --- | --- | --- | --- | --- | --- | --- | --- | --- | --- | --- | --- | --- | --- |
| CN[C@@H]1[C@H](O[C@H]2[C@H](O[C@H]3[C@H](O)[C@@H](O)[C@H](N=C(N)N)[C@@H](O)[C@@H]3N=C(N)N)O[C@@H](C)[C@]2(O)C=O)O[C@@H](CO)[C@H](O)[C@H]1O [STREPTOMYCIN] | 16 mm | 8 mm | 9 mm | 11 mm | 15 mm | 16 mm | 10 mm | 10 mm | 13 mm | – | – | – | – | – | – | – | – | – | – |
| CCOC(=O)C1=C(C)NC(C)=C(C(=O)OCC)C1c1c[nH]nc1-c1cc(Cl)sc1Cl | 15 mm | 8 mm | 8 mm | 10 mm | 13 mm | 16 mm | 9 mm | 10 mm | 12 mm | 4 mm | 3 mm | 3 mm | 5 mm | 32% | 2 mm | 5 mm | 2 mm | 2 mm | 2 mm |
| CCOC(=O)C1=C(C)NC(C)=C(C(=O)OCC)C1c1c[nH]nc1-c1ccc(Cl)cc1Cl | 12 mm | 2 mm | 5 mm | 7 mm | 11 mm | 6 mm | 7 mm | 4 mm | 9 mm | 3 mm | 2 mm | 2 mm | 4 mm | 29.2% | 1 mm | 4 mm | 2 mm | 1 mm | 1 mm |
| COC(=O)C1=C(C)NC(C)=C(C(=O)OC)C1c1c[nH]nc1-c1ccc(OC)cc1 | 7 mm | 2 mm | 2 mm | 2 mm | 6 mm | 7 mm | 4 mm | 4 mm | 4 mm | 0 mm | 0 mm | 0 mm | 0 mm | 30.2% | 0 mm | 0 mm | 0 mm | 0 mm | 0 mm |
| COC(=O)C1=C(C)NC(C)=C(C(=O)OC)C1c1c[nH]nc1-c1cc(Cl)sc1Cl | 7 mm | 5 mm | 4 mm | 1 mm | 10 mm | 10 mm | 8 mm | 7 mm | 3 mm | 3 mm | 2 mm | 0 mm | 3 mm | 30.3% | 1 mm | 4 mm | 2 mm | 2 mm | 0 mm |
| COC(=O)C1=C(C)NC(C)=C(C(=O)OC)C1c1c[nH]nc1-c1ccc(SC)cc1 | 6 mm | 1 mm | 2 mm | 3 mm | 6 mm | 4 mm | 3 mm | 2 mm | 4 mm | 0 mm | 0 mm | 0 mm | 0 mm | 32.2% | 0 mm | 0 mm | 0 mm | 0 mm | 0 mm |
| OC(Cn1cncn1)(Cn1cncn1)c1ccc(F)cc1F [FLUCONAZOLE] | – | – | – | – | – | – | – | – | – | 13 mm | 11 mm | 10 mm | 22 mm | – | 14 mm | 17 mm | 15 mm | 21 mm | 20 mm |
| COC(=O)C1=C(C)NC(C)=C(C(=O)OC)C1c1c[nH]nc1-c1ccc(-c2ccccc2)cc1 | 10 mm | 8 mm | 5 mm | 7 mm | 9 mm | 13 mm | 7 mm | 10 mm | 8 mm | 5 mm | 4 mm | 2 mm | 0 mm | 25.3% | 0 mm | 3 mm | 2 mm | 0 mm | 0 mm |
| COC(=O)C1=C(C)NC(C)=C(C(=O)OC)C1c1c[nH]nc1-c1ccc(Cl)cc1 | 9 mm | 5 mm | 3 mm | 4 mm | 8 mm | 10 mm | 6 mm | 8 mm | 7 mm | 6 mm | 3 mm | 1 mm | 3 mm | 29.4% | 2 mm | 5 mm | 4 mm | 1 mm | 0 mm |
| Cc1cc(C(C)(C)C)c(O)c(C(C)(C)C)c1 | – | – | – | – | – | – | – | – | – | – | – | – | – | 72.4% | – | – | – | – | – |
| COC(=O)C1=C(C)NC(C)=C(C(=O)OC)C1c1c[nH]nc1-c1ccc(Cl)cc1Cl | 8 mm | 2 mm | 2 mm | 2 mm | 6 mm | 6 mm | 3 mm | 3 mm | 4 mm | 3 mm | 2 mm | 0 mm | 3 mm | 35.2% | 0 mm | 5 mm | 1 mm | 0 mm | 0 mm |
